{"source": "ChEMBL document CHEMBL1629696", "about": "“Identification of a novel transposon (Tn6072) and a truncated staphylococcal cassette chromosome mec element in methicillin-resistant Staphylococcus aureus ST239” (2010)", "assay_type_in_all_cases": "functional", "key": {"Staphylococcus aureus [1]": {"test_system": "Staphylococcus aureus", "assay": "Antimicrobial activity against methicillin-resistant Staphylococcus aureus 16683 by broth dilution method", "outline": "(§1)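 Oxacillin MIC by broth dilution per CLSI guidelines, on clinical MRSA isolates collected March 2004–June 2005 at a county hospital in Braşov, Romania. Bacterial suspensions were incubated 24 h at 37°C and growth was read as OD600. S. aureus MRSA252 and MSSA476 served as positive and negative controls.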"}, "Staphylococcus aureus [2]": {"test_system": "Staphylococcus aureus", "assay": "Antimicrobial activity against methicillin-resistant Staphylococcus aureus 16652 by broth dilution method", "outline": "as §1"}, "Staphylococcus aureus [3]": {"test_system": "Staphylococcus aureus", "assay": "Antimicrobial activity against methicillin-resistant Staphylococcus aureus 16656 by broth dilution method", "outline": "as §1"}, "Staphylococcus aureus [4]": {"test_system": "Staphylococcus aureus", "assay": "Antimicrobial activity against methicillin-resistant Staphylococcus aureus 16645 by broth dilution method", "outline": "as §1"}, "Staphylococcus aureus [5]": {"test_system": "Staphylococcus aureus", "assay": "Antimicrobial activity against methicillin-resistant Staphylococcus aureus 16670 by broth dilution method", "outline": "as §1"}, "Staphylococcus aureus [6]": {"test_system": "Staphylococcus aureus", "assay": "Antimicrobial activity against methicillin-resistant Staphylococcus aureus 16671 by broth dilution method", "outline": "as §1"}, "Staphylococcus aureus [7]": {"test_system": "Staphylococcus aureus", "assay": "Antimicrobial activity against methicillin-resistant Staphylococcus aureus 16689 by broth dilution method", "outline": "as §1"}, "Staphylococcus aureus [8]": {"test_system": "Staphylococcus aureus", "assay": "Antimicrobial activity against methicillin-resistant Staphylococcus aureus 16666 by broth dilution method", "outline": "as §1"}, "Staphylococcus aureus [9]": {"test_system": "Staphylococcus aureus", "assay": "Antimicrobial activity against methicillin-resistant Staphylococcus aureus 16651 by broth dilution method", "outline": "as §1"}, "Staphylococcus aureus [10]": {"test_system": "Staphylococcus aureus", "assay": "Antimicrobial activity against methicillin-resistant Staphylococcus aureus 16688 by broth dilution method", "outline": "as §1"}, "Staphylococcus aureus [11]": {"test_system": "Staphylococcus aureus", "assay": "Antimicrobial activity against methicillin-resistant Staphylococcus aureus 16674 by broth dilution method", "outline": "as §1"}, "Staphylococcus aureus [12]": {"test_system": "Staphylococcus aureus", "assay": "Antimicrobial activity against methicillin-resistant Staphylococcus aureus 16653 by broth dilution method", "outline": "as §1"}, "Staphylococcus aureus [13]": {"test_system": "Staphylococcus aureus", "assay": "Antimicrobial activity against methicillin-resistant Staphylococcus aureus 16672 by broth dilution method", "outline": "as §1"}, "Staphylococcus aureus [14]": {"test_system": "Staphylococcus aureus", "assay": "Antimicrobial activity against methicillin-resistant Staphylococcus aureus 16646 by broth dilution method", "outline": "as §1"}, "Staphylococcus aureus [15]": {"test_system": "Staphylococcus aureus", "assay": "Antimicrobial activity against methicillin-resistant Staphylococcus aureus 16658 by broth dilution method", "outline": "as §1"}, "Staphylococcus aureus [16]": {"test_system": "Staphylococcus aureus", "assay": "Antimicrobial activity against methicillin-resistant Staphylococcus aureus 16695 by broth dilution method", "outline": "as §1"}, "Staphylococcus aureus [17]": {"test_system": "Staphylococcus aureus", "assay": "Antimicrobial activity against methicillin-resistant Staphylococcus aureus HDG2 by broth dilution method"}, "Staphylococcus aureus [18]": {"test_system": "Staphylococcus aureus", "assay": "Antimicrobial activity against methicillin-resistant Staphylococcus aureus 16698 by broth dilution method", "outline": "as §1"}, "Staphylococcus aureus [19]": {"test_system": "Staphylococcus aureus", "assay": "Antimicrobial activity against methicillin-resistant Staphylococcus aureus 16679 by broth dilution method", "outline": "as §1"}, "Staphylococcus aureus [20]": {"test_system": "Staphylococcus aureus", "assay": "Antimicrobial activity against methicillin-resistant Staphylococcus aureus 16692 by broth dilution method", "outline": "as §1"}, "Staphylococcus aureus [21]": {"test_system": "Staphylococcus aureus", "assay": "Antimicrobial activity against methicillin-resistant Staphylococcus aureus 16700 by broth dilution method", "outline": "as §1"}, "Staphylococcus aureus [22]": {"test_system": "Staphylococcus aureus", "assay": "Antimicrobial activity against methicillin-resistant Staphylococcus aureus 16704 by broth dilution method", "outline": "as §1"}, "Staphylococcus aureus [23]": {"test_system": "Staphylococcus aureus", "assay": "Antimicrobial activity against methicillin-resistant Staphylococcus aureus 16708 by broth dilution method", "outline": "as §1"}, "Staphylococcus aureus [24]": {"test_system": "Staphylococcus aureus", "assay": "Antimicrobial activity against methicillin-resistant Staphylococcus aureus 16676 by broth dilution method", "outline": "as §1"}, "Staphylococcus aureus [25]": {"test_system": "Staphylococcus aureus", "assay": "Antimicrobial activity against methicillin-resistant Staphylococcus aureus 16702 by broth dilution method", "outline": "as §1"}, "Staphylococcus aureus [26]": {"test_system": "Staphylococcus aureus", "assay": "Antimicrobial activity against methicillin-resistant Staphylococcus aureus 16696 by broth dilution method", "outline": "as §1"}, "Staphylococcus aureus [27]": {"test_system": "Staphylococcus aureus", "assay": "Antimicrobial activity against methicillin-resistant Staphylococcus aureus 16686 by broth dilution method", "outline": "as §1"}, "Staphylococcus aureus [28]": {"test_system": "Staphylococcus aureus", "assay": "Antimicrobial activity against methicillin-resistant Staphylococcus aureus 16677 by broth dilution method", "outline": "as §1"}, "Staphylococcus aureus [29]": {"test_system": "Staphylococcus aureus", "assay": "Antimicrobial activity against methicillin-resistant Staphylococcus aureus 16678 by broth dilution method", "outline": "as §1"}, "Staphylococcus aureus [30]": {"test_system": "Staphylococcus aureus", "assay": "Antimicrobial activity against methicillin-resistant Staphylococcus aureus 16703 by broth dilution method", "outline": "as §1"}, "Staphylococcus aureus [31]": {"test_system": "Staphylococcus aureus", "assay": "Antimicrobial activity against methicillin-resistant Staphylococcus aureus 16699 by broth dilution method", "outline": "as §1"}, "Staphylococcus aureus [32]": {"test_system": "Staphylococcus aureus", "assay": "Antimicrobial activity against methicillin-resistant Staphylococcus aureus 16687 by broth dilution method", "outline": "as §1"}, "Staphylococcus aureus [33]": {"test_system": "Staphylococcus aureus", "assay": "Antimicrobial activity against methicillin-resistant Staphylococcus aureus 16691 by broth dilution method", "outline": "as §1"}, "Staphylococcus aureus [34]": {"test_system": "Staphylococcus aureus", "assay": "Antimicrobial activity against methicillin-resistant Staphylococcus aureus 16684 by broth dilution method", "outline": "as §1"}, "Staphylococcus aureus [35]": {"test_system": "Staphylococcus aureus", "assay": "Antimicrobial activity against methicillin-resistant Staphylococcus aureus 16680 by broth dilution method", "outline": "as §1"}, "Staphylococcus aureus [36]": {"test_system": "Staphylococcus aureus", "assay": "Antimicrobial activity against methicillin-resistant Staphylococcus aureus 85/2082 by broth dilution method"}}, "data": [{"smiles": "Cc1onc(-c2ccccc2)c1C(=O)N[C@@H]1C(=O)N2[C@@H]1SC(C)(C)[C@@H]2C(=O)O", "note": "[OXACILLIN]", "values": [{"measurement": "MIC", "setting": "Staphylococcus aureus [1]", "result": 256, "unit": "µg/mL"}, {"measurement": "MIC", "setting": "Staphylococcus aureus [2]", "result": 512, "unit": "µg/mL"}, {"measurement": "MIC", "setting": "Staphylococcus aureus [3]", "result": 512, "unit": "µg/mL"}, {"measurement": "MIC", "setting": "Staphylococcus aureus [4]", "result": "> 512", "unit": "µg/mL"}, {"measurement": "MIC", "setting": "Staphylococcus aureus [5]", "result": 512, "unit": "µg/mL"}, {"measurement": "MIC", "setting": "Staphylococcus aureus [6]", "result": 512, "unit": "µg/mL"}, {"measurement": "MIC", "setting": "Staphylococcus aureus [7]", "result": 512, "unit": "µg/mL"}, {"measurement": "MIC", "setting": "Staphylococcus aureus [8]", "result": 256, "unit": "µg/mL"}, {"measurement": "MIC", "setting": "Staphylococcus aureus [9]", "result": 512, "unit": "µg/mL"}, {"measurement": "MIC", "setting": "Staphylococcus aureus [10]", "result": 512, "unit": "µg/mL"}, {"measurement": "MIC", "setting": "Staphylococcus aureus [11]", "result": 256, "unit": "µg/mL"}, {"measurement": "MIC", "setting": "Staphylococcus aureus [12]", "result": 512, "unit": "µg/mL"}, {"measurement": "MIC", "setting": "Staphylococcus aureus [13]", "result": 8, "unit": "µg/mL"}, {"measurement": "MIC", "setting": "Staphylococcus aureus [14]", "result": 512, "unit": "µg/mL"}, {"measurement": "MIC", "setting": "Staphylococcus aureus [15]", "result": 256, "unit": "µg/mL"}, {"measurement": "MIC", "setting": "Staphylococcus aureus [16]", "result": 512, "unit": "µg/mL"}, {"measurement": "MIC", "setting": "Staphylococcus aureus [17]", "result": 64, "unit": "µg/mL"}, {"measurement": "MIC", "setting": "Staphylococcus aureus [18]", "result": 512, "unit": "µg/mL"}, {"measurement": "MIC", "setting": "Staphylococcus aureus [19]", "result": 512, "unit": "µg/mL"}, {"measurement": "MIC", "setting": "Staphylococcus aureus [20]", "result": 256, "unit": "µg/mL"}, {"measurement": "MIC", "setting": "Staphylococcus aureus [21]", "result": 512, "unit": "µg/mL"}, {"measurement": "MIC", "setting": "Staphylococcus aureus [22]", "result": 512, "unit": "µg/mL"}, {"measurement": "MIC", "setting": "Staphylococcus aureus [23]", "result": 256, "unit": "µg/mL"}, {"measurement": "MIC", "setting": "Staphylococcus aureus [24]", "result": 512, "unit": "µg/mL"}, {"measurement": "MIC", "setting": "Staphylococcus aureus [25]", "result": 512, "unit": "µg/mL"}, {"measurement": "MIC", "setting": "Staphylococcus aureus [26]", "result": 512, "unit": "µg/mL"}, {"measurement": "MIC", "setting": "Staphylococcus aureus [27]", "result": 512, "unit": "µg/mL"}, {"measurement": "MIC", "setting": "Staphylococcus aureus [28]", "result": 256, "unit": "µg/mL"}, {"measurement": "MIC", "setting": "Staphylococcus aureus [29]", "result": 256, "unit": "µg/mL"}, {"measurement": "MIC", "setting": "Staphylococcus aureus [30]", "result": 256, "unit": "µg/mL"}, {"measurement": "MIC", "setting": "Staphylococcus aureus [31]", "result": 256, "unit": "µg/mL"}, {"measurement": "MIC", "setting": "Staphylococcus aureus [32]", "result": 512, "unit": "µg/mL"}, {"measurement": "MIC", "setting": "Staphylococcus aureus [33]", "result": 256, "unit": "µg/mL"}, {"measurement": "MIC", "setting": "Staphylococcus aureus [34]", "result": 256, "unit": "µg/mL"}, {"measurement": "MIC", "setting": "Staphylococcus aureus [35]", "result": 512, "unit": "µg/mL"}, {"measurement": "MIC", "setting": "Staphylococcus aureus [36]", "result": 16, "unit": "µg/mL"}]}]}
